In ChEMBL document CHEMBL2429740, “The synthesis and SAR study of phenylalanine-derived (Z)-5-arylmethylidene rhodanines as anti-methicillin-resistant Staphylococcus aureus (MRSA) compounds” (2013):
Converted amounts (≈) assume the structure as drawn.

Legend:
Type in all cases: functional
[1] = tested on: Staphylococcus aureus; test: Antibacterial activity against methicillin-resistant Staphylococcus aureus ATCC 700698 by microdilution technique
[2] = tested on: Staphylococcus aureus; test: Antibacterial activity against methicillin-resistant Staphylococcus aureus CA ATCC BAA-1680 by microdilution technique
[3] = tested on: Staphylococcus aureus; test: Antibacterial activity against methicillin-resistant Staphylococcus aureus ATCC 700787 by microdilution technique
[4] = tested on: Staphylococcus aureus; test: Antibacterial activity against methicillin-resistant Staphylococcus aureus ST239 HS770 by microdilution technique
[5] = tested on: Staphylococcus aureus; test: Antibacterial activity against methicillin-resistant Staphylococcus aureus ATCC 34404 by microdilution technique
[6] = tested on: Staphylococcus aureus; test: Antibacterial activity against methicillin-resistant Staphylococcus aureus ATCC BAA-39 by microdilution technique
[7] = tested on: Staphylococcus aureus; test: Ratio of MIC for methicillin-resistant Staphylococcus aureus CA ATCC BAA-1680 in absence of 10% FBS to MIC for methicillin-resistant Staphylococcus aureus CA ATCC BAA-1680 in presence of 10% FBS
How it was run: (§1)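 MIC determined by the same turbidity-based microdilution method, once in standard medium and once in medium with 10% fetal serum added, to probe serum protein binding. The ratio is the MIC without serum over the MIC with serum, for each strain.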

[8] = tested on: Staphylococcus aureus; test: Ratio of MIC for methicillin-resistant Staphylococcus aureus ATCC 700698 in absence of 10% FBS to MIC for methicillin-resistant Staphylococcus aureus ATCC 700698 in presence of 10% FBS; how it was run: as §1
[9] = tested on: Staphylococcus aureus; test: Ratio of MIC for methicillin-resistant Staphylococcus aureus ATCC BAA-39 in absence of 10% FBS to MIC for methicillin-resistant Staphylococcus aureus ATCC BAA-39 in presence of 10% FBS; how it was run: as §1
[10] = tested on: Staphylococcus aureus; test: Ratio of MIC for methicillin-resistant Staphylococcus aureus ATCC 34404 in absence of 10% FBS to MIC for methicillin-resistant Staphylococcus aureus ATCC 34404 in presence of 10% FBS; how it was run: as §1
[11] = tested on: Staphylococcus aureus; test: Ratio of MIC for methicillin-resistant Staphylococcus aureus ST239 HS770 in absence of 10% FBS to MIC for methicillin-resistant Staphylococcus aureus ST239 HS770 in presence of 10% FBS; how it was run: as §1
[12] = tested on: Staphylococcus aureus; test: Ratio of MIC for methicillin-resistant Staphylococcus aureus ATCC 700787 in absence of 10% FBS to MIC for methicillin-resistant Staphylococcus aureus ATCC 700787 in presence of 10% FBS; how it was run: as §1

SMILES | MIC [1] | MIC [2] | MIC [3] | MIC [4] | MIC [5] | MIC [6] | Ratio [7] | Ratio [8] | Ratio [9] | Ratio [10] | Ratio [11] | Ratio [12]
O=C(O)[C@H](Cc1ccccc1)N1C(=O)/C(=C/c2cccc(OCCc3ccccc3)c2)SC1=S | 31.2 µg/mL (≈ 63.8 µM) | 15.6 µg/mL (≈ 31.9 µM) | 31.2 µg/mL (≈ 63.8 µM) | 15.6 µg/mL (≈ 31.9 µM) | 31.2 µg/mL (≈ 63.8 µM) | 31.2 µg/mL (≈ 63.8 µM) |  |  |  |  |  | 
O=C(O)[C@H](Cc1ccccc1)N1C(=O)/C(=C/c2cccc(OCc3ccccc3)c2)SC1=S | 3.9 µg/mL (≈ 8.2 µM) | 1.95 µg/mL (≈ 4.1 µM) | 3.9 µg/mL (≈ 8.2 µM) | 1.95 µg/mL (≈ 4.1 µM) | 1.95 µg/mL (≈ 4.1 µM) | 1.95 µg/mL (≈ 4.1 µM) |  |  |  |  |  | 
O=C(O)[C@H](Cc1ccccc1)N1C(=O)/C(=C/c2cccc(Oc3cccc(Cl)c3)c2)SC1=S | 15.6 µg/mL (≈ 31.5 µM) | 15.6 µg/mL (≈ 31.5 µM) | 15.6 µg/mL (≈ 31.5 µM) |  | 15.6 µg/mL (≈ 31.5 µM) | 15.6 µg/mL (≈ 31.5 µM) |  |  |  |  |  | 
O=C(O)[C@H](Cc1ccccc1)N1C(=O)/C(=C/c2cccc(-c3cncnc3)c2)SC1=S | 125 µg/mL (≈ 279 µM) | 125 µg/mL (≈ 279 µM) | 125 µg/mL (≈ 279 µM) | 125 µg/mL (≈ 279 µM) | 125 µg/mL (≈ 279 µM) | 125 µg/mL (≈ 279 µM) |  |  |  |  |  | 
O=C(O)[C@H](Cc1ccccc1)N1C(=O)/C(=C/c2cccc(Cc3ccc(Cl)c(Cl)c3)c2)SC1=S | 31.2 µg/mL (≈ 59.1 µM) | 31.2 µg/mL (≈ 59.1 µM) | 62.5 µg/mL (≈ 118 µM) | 15.6 µg/mL (≈ 29.5 µM) | 31.2 µg/mL (≈ 59.1 µM) | 15.6 µg/mL (≈ 29.5 µM) |  |  |  |  |  | 
O=C(c1ccccc1)c1cccc(/C=C2\SC(=S)N([C@@H](Cc3ccccc3)C(=O)O)C2=O)c1 | 7.8 µg/mL (≈ 16.5 µM) | 3.9 µg/mL (≈ 8.24 µM) | 7.8 µg/mL (≈ 16.5 µM) |  | 3.9 µg/mL (≈ 8.24 µM) | 3.9 µg/mL (≈ 8.24 µM) |  |  |  |  |  | 
O=C(O)[C@H](Cc1ccccc1)N1C(=O)/C(=C/c2cccc(Oc3ccc(F)cc3)c2)SC1=S | 7.8 µg/mL (≈ 16.3 µM) | 7.8 µg/mL (≈ 16.3 µM) | 7.8 µg/mL (≈ 16.3 µM) |  | 7.8 µg/mL (≈ 16.3 µM) | 7.8 µg/mL (≈ 16.3 µM) |  |  |  |  |  | 
O=C(O)[C@H](Cc1ccccc1)N1C(=O)/C(=C/c2cccc(Cc3ccccc3)c2)SC1=S | 3.9 µg/mL (≈ 8.49 µM) | 1.95 µg/mL (≈ 4.24 µM) | 3.9 µg/mL (≈ 8.49 µM) |  | 1.95 µg/mL (≈ 4.24 µM) | 1.95 µg/mL (≈ 4.24 µM) |  |  |  |  |  | 
O=C(O)[C@H](Cc1ccccc1)N1C(=O)/C(=C/c2ccccc2Cc2ccccc2)SC1=S | 7.8 µg/mL (≈ 17 µM) | 3.9 µg/mL (≈ 8.49 µM) | 7.8 µg/mL (≈ 17 µM) | 15.6 µg/mL (≈ 33.9 µM) | 15.6 µg/mL (≈ 33.9 µM) | 7.8 µg/mL (≈ 17 µM) |  |  |  |  |  | 
O=C(O)[C@H](Cc1ccccc1)N1C(=O)/C(=C/c2ccccc2Oc2ccccc2)SC1=S | 1.95 µg/mL (≈ 4.22 µM) | 1.95 µg/mL (≈ 4.22 µM) | 1.95 µg/mL (≈ 4.22 µM) |  | 1.95 µg/mL (≈ 4.22 µM) | 3.9 µg/mL (≈ 8.45 µM) |  |  |  |  |  | 
CN[C@H](CC(C)C)C(=O)N[C@H]1C(=O)N[C@@H](CC(N)=O)C(=O)N[C@H]2C(=O)N[C@H]3C(=O)N[C@H](C(=O)N[C@H](C(=O)O)c4cc(O)cc(O)c4-c4cc3ccc4O)[C@H](O)c3ccc(c(Cl)c3)Oc3cc2cc(c3O[C@@H]2O[C@H](CO)[C@@H](O)[C@H](O)[C@H]2O[C@H]2C[C@](C)(N)[C@H](O)[C@H](C)O2)Oc2ccc(cc2Cl)[C@H]1O [VANCOMYCIN] | ≤ 0.48 µg/mL | ≤ 0.48 µg/mL | 1.95 µg/mL (≈ 1.35 µM) | ≤ 0.48 µg/mL | ≤ 0.48 µg/mL | ≤ 0.48 µg/mL |  |  |  |  |  | 
O=C(O)[C@H](Cc1ccccc1)N1C(=O)/C(=C/c2cccc(Oc3ccc(Cl)c(Cl)c3)c2)SC1=S | 1.95 µg/mL (≈ 3.68 µM) | 1.95 µg/mL (≈ 3.68 µM) | 3.9 µg/mL (≈ 7.35 µM) |  | 0.98 µg/mL (≈ 1.85 µM) | 1.95 µg/mL (≈ 3.68 µM) | 2 | 2 | 2 | 2 | 2 | 2
O=C(O)c1cn(C2CC2)c2cc(N3CCNCC3)c(F)cc2c1=O [CIPROFLOXACIN] |  |  | 62.5 µg/mL (≈ 189 µM) | 62.5 µg/mL (≈ 189 µM) | ≤ 0.48 µg/mL |  |  |  |  |  |  | 
O=C(O)[C@H](Cc1ccccc1)N1C(=O)/C(=C/c2cccc(Oc3cccc(F)c3)c2)SC1=S | 15.6 µg/mL (≈ 32.5 µM) | 31.2 µg/mL (≈ 65.2 µM) | 31.2 µg/mL (≈ 65.2 µM) |  | 15.6 µg/mL (≈ 32.5 µM) | 15.6 µg/mL (≈ 32.5 µM) |  |  |  |  |  | 
O=C(O)[C@H](Cc1ccccc1)N1C(=O)/C(=C/c2cccc(Oc3ccc(Cl)cc3)c2)SC1=S | 7.8 µg/mL (≈ 15.7 µM) | 15.6 µg/mL (≈ 31.5 µM) | 15.6 µg/mL (≈ 31.5 µM) |  | 7.8 µg/mL (≈ 15.7 µM) | 7.8 µg/mL (≈ 15.7 µM) |  |  |  |  |  | 
O=C(O)[C@H](Cc1ccccc1)N1C(=O)/C(=C/c2cccc(OCC3CC3)c2)SC1=S | 15.6 µg/mL (≈ 35.5 µM) | 15.6 µg/mL (≈ 35.5 µM) | 15.6 µg/mL (≈ 35.5 µM) | 15.6 µg/mL (≈ 35.5 µM) | 15.6 µg/mL (≈ 35.5 µM) | 15.6 µg/mL (≈ 35.5 µM) |  |  |  |  |  | 
